In ChEMBL document CHEMBL5385966, “Synthesis and biological evaluation of new naphthalimide-thiourea derivatives as potent antimicrobial agents active against multidrug-resistant Staphylococcus aureus and Mycobacterium tuberculosis” (RSC Med Chem, 2024):
In brackets after ≈: the same amount, converted by molar mass. Activity calls are given as the source filed them. The rule behind the calls is not given here.

Experiments:
Mycobacteroides chelonae = experiment: Antimycobacterial activity against Mycobacteroides chelonae ATCC 35752 assessed as bacterial growth inhibition incubated for 72 hrs by resazurin dye based broth microdilution method; format: functional, organism-based
Method in brief: (§1)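 Broth microdilution in Middlebrook 7H9 with 10% ADC-Tween-80 (0.2% glycerol, 0.05% Tween-80), inoculum ~10⁶ cfu/mL. Compounds came from 10 mg/mL DMSO stocks and were tested as two-fold serial dilutions at 37 °C, 7 days for M. tuberculosis H37Rv and 72 h for NTM. Growth was read visually with PrestoBlue resazurin dye; MIC was the lowest concentration preventing growth. Triplicate determinations, each in duplicate.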

[1] = system: Mycolicibacterium fortuitum; experiment: Antimycobacterial activity against Mycobacterium fortuitum ATCC 6841 assessed as bacterial growth inhibition incubated for 72 hrs by resazurin dye based broth microdilution method; format: functional, organism-based; method in brief: as §1
Pseudomonas aeruginosa = experiment: Antibacterial activity against Pseudomonas aeruginosa ATCC 27853 assessed as bacterial growth inhibition incubated for 16 to 18 hrs by CLSI based antibiotic susceptibility testing method; format: functional, organism-based; settings: time 16-18 hrs
Method in brief: (§2)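 Broth microdilution in cation-adjusted Mueller-Hinton broth. Compounds were tested at […], with levofloxacin as reference and medium-only controls. Plates were incubated at 37 °C for 16-18 h. MIC was the lowest concentration with no visible growth; three independent determinations, each in duplicate.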

Staphylococcus aureus = experiment: Antibacterial activity against Staphylococcus aureus ATCC 29213 assessed as bacterial growth inhibition incubated for 16 to 18 hrs by CLSI based antibiotic susceptibility testing method; format: functional; settings: time 16-18 hrs; method in brief: as §2
Klebsiella pneumoniae = experiment: Antibacterial activity against Klebsiella pneumoniae BAA 1705 assessed as bacterial growth inhibition incubated for 16 to 18 hrs by CLSI based antibiotic susceptibility testing method; format: functional, organism-based; settings: time 16-18 hrs; method in brief: as §2
[2] = system: Mycobacterium tuberculosis; experiment: Antimycobacterial activity against Mycobacterium tuberculosis H37Rv ATCC 27294 assessed as bacterial growth inhibition incubated for 7 days by resazurin dye based broth microdilution method; format: functional; settings: H37Rv ATCC 27294, 168 h, time 7 day; method in brief: as §1
Acinetobacter baumannii = experiment: Antibacterial activity against Acinetobacter baumannii BAA 1605 assessed as bacterial growth inhibition incubated for 16 to 18 hrs by CLSI based antibiotic susceptibility testing method; format: functional, organism-based; settings: time 16-18 hrs; method in brief: as §2
Escherichia coli = experiment: Antibacterial activity against Escherichia coli ATCC 25922 assessed as bacterial growth inhibition incubated for 16 to 18 hrs by CLSI based antibiotic susceptibility testing method; format: functional, organism-based; settings: time 16-18 hrs; method in brief: as §2
[3] = system: Mycobacteroides abscessus; experiment: Antimycobacterial activity against Mycobacterium abscessus ATCC 19977 assessed as bacterial growth inhibition incubated for 72 hrs by resazurin dye based broth microdilution method; format: functional, organism-based; method in brief: as §1

SMILES | growth inhibition (GI) (Mycobacteroides chelonae) | growth inhibition (GI) [1] | growth inhibition (GI) (Pseudomonas aeruginosa) | MIC (Staphylococcus aureus) [µg/mL] | growth inhibition (GI) (Klebsiella pneumoniae) | MIC [2] [µg/mL] | growth inhibition (GI) (Acinetobacter baumannii) | growth inhibition (GI) (Escherichia coli) | growth inhibition (GI) [3]
O=C(CCN1C(=O)c2cccc3cccc(c23)C1=O)NC1CCN(C(=S)Nc2ccccc2)CC1 | inactive | inactive | inactive | > 64 | inactive | 64 (≈ 132 µM) | inactive | inactive | inactive
O=C(CN1C(=O)c2cccc3cccc(c23)C1=O)N1CCN(C(=S)Nc2ccccc2)CC1 | inactive | inactive | inactive | > 64 | inactive | 16 (≈ 34.9 µM) | inactive | inactive | inactive
NNC(=O)c1ccncc1 [ISONIAZID] | inactive | inactive | – | – | – | 0.03 (≈ 0.219 µM) | – | – | inactive
O=C(CCN1C(=O)c2cccc3cccc(c23)C1=O)NC1CCN(C(=S)Nc2ccc(Cl)cc2)CC1 | inactive | inactive | inactive | > 64 | inactive | > 64 | inactive | inactive | inactive
O=C1c2cccc3cccc(c23)C(=O)N1CCN1CCN(C(=S)NC23CC4CC(CC(C4)C2)C3)CC1 | inactive | inactive | inactive | > 64 | inactive | > 64 | inactive | inactive | inactive
O=C1c2cccc3cccc(c23)C(=O)N1CCN1CCN(C(=S)Nc2ccc(Cl)c(Cl)c2)CC1 | inactive | inactive | inactive | > 64 | inactive | > 64 | inactive | inactive | inactive
CCN=C(S)N1CCN(CCN2C(=O)c3cccc4cccc(c34)C2=O)CC1 | inactive | inactive | inactive | > 64 | inactive | 64 (≈ 161 µM) | inactive | inactive | inactive
CC[C@@H](CO)NCCN[C@@H](CC)CO [ETHAMBUTOL] | inactive | inactive | – | – | – | 2 (≈ 9.79 µM) | – | – | inactive
NCC[C@H](O)C(=O)N[C@@H]1C[C@H](N)[C@@H](O[C@H]2O[C@H](CN)[C@@H](O)[C@H](O)[C@H]2O)[C@H](O)[C@H]1O[C@H]1O[C@H](CO)[C@@H](O)[C@H](N)[C@H]1O [AMIKACIN] | inactive | inactive | – | – | – | 0.5 (≈ 0.854 µM) | – | – | inactive
O=C(CCN1C(=O)c2cccc3cccc(c23)C1=O)N1CCN(C(=S)Nc2ccccc2Cl)CC1 | inactive | inactive | inactive | > 64 | inactive | > 64 | inactive | inactive | inactive
O=C(CN1C(=O)c2cccc3cccc(c23)C1=O)N1CCN(C(=S)Nc2cccc(Cl)c2)CC1 | inactive | inactive | inactive | > 64 | inactive | 32 (≈ 64.9 µM) | inactive | inactive | inactive
CN[C@@H]1[C@H](O[C@H]2[C@H](O[C@H]3[C@H](O)[C@@H](O)[C@H](N=C(N)N)[C@@H](O)[C@@H]3N=C(N)N)O[C@@H](C)[C@]2(O)C=O)O[C@@H](CO)[C@H](O)[C@H]1O [STREPTOMYCIN] | inactive | inactive | – | – | – | 1 (≈ 1.72 µM) | – | – | inactive
